Converted amounts (≈) assume the structure as drawn.
Legend:
Type in all cases: functional
[1] = tested on: Mycobacterium tuberculosis; assay: Antitubercular activity against multi drug resistance Mycobacterium tuberculosis V2475 by MABA assay
Outline: (§1)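 Microplate alamar blue assay (MABA) against each Mtb strain, either H37Rv or a clinical isolate (drug-susceptible, MDR or XDR). MIC taken as the lowest concentration giving at least 90% reduction of the bacterial growth signal. Each value is the average of three individual measurements.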

[2] = tested on: Mycobacterium tuberculosis; assay: Antitubercular activity against isoniazid/rifampin resistance Mycobacterium tuberculosis KZN494 by MABA assay; outline: as §1
[3] = tested on: Mycobacterium tuberculosis; assay: Antitubercular activity against isoniazid/rifampin/levofloxacin/ofloxacin/kanamycin extensively drug resistance Mycobacterium tuberculosis TF274 XDR by MABA assay; outline: as §1
[4] = tested on: Mycobacterium tuberculosis; assay: Antitubercular activity against extensively drug resistance Mycobacterium tuberculosis R506 XDR by MABA; outline: as §1

| SMILES | MIC=<90 [1] [µg/mL] | MIC=<90 [2] [µg/mL] | MIC=<90 [3] [µg/mL] | MIC=<90 [4] [µg/mL] |
| --- | --- | --- | --- | --- |
| O=c1[nH]c2cc(O)ccc2c2oc3ccc(O)c(CN4CCCCC4)c3c12 | 0.0625 (≈ 0.172 µM) | 0.0313 (≈ 0.0859 µM) | 0.0156 (≈ 0.0428 µM) | 0.0156 (≈ 0.0428 µM) |
| NNC(=O)c1ccncc1 [ISONIAZID] | 16 (≈ 117 µM) | 16 (≈ 117 µM) | 8 (≈ 58.3 µM) | 8 (≈ 58.3 µM) |
| NC[C@H]1O[C@H](O[C@H]2[C@H](O)[C@@H](O[C@H]3O[C@H](CO)[C@@H](O)[C@H](N)[C@H]3O)[C@H](N)C[C@@H]2N)[C@H](O)[C@@H](O)[C@@H]1O [KANAMYCIN] | 2 (≈ 4.13 µM) | 2 (≈ 4.13 µM) | >128 | >128 |
| C[C@H]1COc2c(N3CCN(C)CC3)c(F)cc3c(=O)c(C(=O)O)cn1c23.C[C@H]1COc2c(N3CCN(C)CC3)c(F)cc3c(=O)c(C(=O)O)cn1c23.O [LEVOFLOXACIN] |  |  | 1 | 2 |
| CC1COc2c(N3CCN(C)CC3)c(F)cc3c(=O)c(C(=O)O)cn1c23 (configuration not stated) [OFLOXACIN] | 0.5 (≈ 1.38 µM) | 0.5 (≈ 1.38 µM) | 8 (≈ 22.1 µM) | 4 (≈ 11.1 µM) |
| CO[C@H]1/C=C/O[C@@]2(C)Oc3c(C)c(O)c4c(O)c(c(/C=N/N5CCN(C)CC5)c(O)c4c3C2=O)NC(=O)/C(C)=C\C=C\[C@H](C)[C@H](O)[C@@H](C)[C@@H](O)[C@@H](C)[C@H](OC(C)=O)[C@@H]1C [RIFAMPIN] | 4 (≈ 4.86 µM) | 128 (≈ 156 µM) | >128 | >128 |
